Measured values: ChEMBL document CHEMBL4017517, “Small Molecule Inhibitors Simultaneously Targeting Cancer Metabolism and Epigenetics: Discovery of Novel Nicotinamide Phosphoribosyltransferase (NAMPT) and Histone Deacetylase (HDAC) Dual Inhibitors” (J Med Chem, 2017)

Legend:
[1] = biological target: Nicotinamide phosphoribosyltransferase (Homo sapiens, UniProt P43490); test: Inhibition of human recombinant NAMPT using NAM as substrate preincubated for 5 mins followed by substrate addition measured after 15 mins by fluorescence assay
HCT-116 [2] = test: cells; type: functional, cell-based; settings: Homo sapiens, HCT-116, 72 h
HepG2 = test: cells; type: functional, cell-based; settings: Homo sapiens, HepG2, 72 h
[3] = biological target: Histone deacetylase 3/NCoR1 (Homo sapiens, UniProt O15379); test: Inhibition of human recombinant HDAC3/GST tagged NCOR1 (397 to 503 residues) expressed in insect cells using Ac-Leu-Gly-Lys(Ac)-AMC as substrate preincubated for 5 mins followed by substrate addition measured after 30 mins by fluorescence assay
Histone deacetylase 8 = biological target: T1, Histone deacetylase 8 (Homo sapiens, UniProt Q9BY41); test: Inhibition of GST tagged full length human recombinant HDAC8 (H90 to 30H) expressed in Baculovirus infected Sf9 insect cells using Ac-Leu-Gly-Lys(Tfa)-AMC as substrate preincubated for 5 mins followed by substrate addition measured after 30 mins by fluorescence assay
T1 sequence (Q9BY41 whole entry): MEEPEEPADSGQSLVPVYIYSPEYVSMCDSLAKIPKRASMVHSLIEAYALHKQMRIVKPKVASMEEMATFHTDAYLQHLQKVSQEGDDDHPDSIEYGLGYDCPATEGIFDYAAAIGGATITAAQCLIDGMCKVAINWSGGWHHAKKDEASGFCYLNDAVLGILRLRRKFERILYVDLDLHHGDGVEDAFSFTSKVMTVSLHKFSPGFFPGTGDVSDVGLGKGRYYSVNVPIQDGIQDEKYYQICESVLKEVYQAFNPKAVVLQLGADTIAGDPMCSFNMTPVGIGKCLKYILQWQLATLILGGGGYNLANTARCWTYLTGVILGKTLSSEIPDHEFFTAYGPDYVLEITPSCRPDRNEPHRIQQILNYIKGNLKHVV

HCT-116 [4] = test: Induction of apoptosis in human HCT116 cells assessed as late apoptotic cells at 5 uM after 72 hrs by Annexin V-FITC/propidium iodide staining-based flow cytometric analysis (reference value: 3.33%); type: functional
Outline: (§1)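 HCT116 cells seeded at 5×10^5 cells/mL in six-well plates, treated at 5 μM for 72 h alongside vehicle. Cells trypsinized, washed twice in cold PBS, and resuspended in 1× binding buffer. Stained with annexin V-FITC 15 min at room temperature, then PI 15 min in dark, then flow cytometry.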

HCT-116 [5] = test: Induction of apoptosis in human HCT116 cells assessed as necrotic cells at 5 uM after 72 hrs by Annexin V-FITC/propidium iodide staining-based flow cytometric analysis (reference value: 1.25%); type: functional; outline: as §1
HCT-116 [6] = test: Induction of apoptosis in human HCT116 cells assessed as late apoptotic cells at 5 uM after 72 hrs in presence of autophagy inhibitor wortmannin by Annexin V-FITC/propidium iodide staining-based flow cytometric analysis (reference value: 3.33%); type: functional
HCT-116 [7] = test: Induction of apoptosis in human HCT116 cells assessed as necrotic cells at 5 uM after 72 hrs in presence of autophagy inhibitor wortmannin by Annexin V-FITC/propidium iodide staining-based flow cytometric analysis (reference value: 1.25%); type: functional
[8] = Terminal half life in Sprague-Dawley rat at 2 mg/kg, ip; type: ADME, organism-based; settings: in vivo, read-out: beta t1/2 (converted)
Outline: (§2)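 Sprague-Dawley rats given a single ip dose of 2 mg/kg. Plasma concentration–time profile used to derive terminal half-life, Cmax, plasma clearance and Vss.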

[9] = Cmax in Sprague-Dawley rat at 2 mg/kg, ip; type: ADME, organism-based; design: dose 2 mg/kg, route intraperitoneal; settings: in vivo; outline: as §2
Rattus norvegicus = test: Volume of distribution at steady state in Sprague-Dawley rat at 2 mg/kg, ip; type: ADME, organism-based; settings: in vivo; outline: as §2
[10] = Plasma clearance in Sprague-Dawley rat at 2 mg/kg, ip; type: ADME, organism-based; outline: as §2

Histone deacetylase 3/NCoR1, sequence (O15379 whole entry, the tested form may be a part): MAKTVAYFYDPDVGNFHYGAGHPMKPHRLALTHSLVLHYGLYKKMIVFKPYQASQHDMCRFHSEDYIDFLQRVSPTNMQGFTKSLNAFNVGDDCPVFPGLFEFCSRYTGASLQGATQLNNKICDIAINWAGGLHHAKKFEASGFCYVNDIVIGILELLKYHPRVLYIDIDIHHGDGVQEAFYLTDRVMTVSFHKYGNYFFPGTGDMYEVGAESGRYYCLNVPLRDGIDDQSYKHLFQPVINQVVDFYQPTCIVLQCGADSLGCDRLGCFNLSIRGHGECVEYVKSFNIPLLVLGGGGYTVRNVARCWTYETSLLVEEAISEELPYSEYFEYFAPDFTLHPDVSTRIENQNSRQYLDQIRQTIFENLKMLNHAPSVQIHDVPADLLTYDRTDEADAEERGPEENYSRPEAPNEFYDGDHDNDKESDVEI
Histone deacetylase 3/NCoR1, sequence (O75376 whole entry, further chain, the tested form may be a part): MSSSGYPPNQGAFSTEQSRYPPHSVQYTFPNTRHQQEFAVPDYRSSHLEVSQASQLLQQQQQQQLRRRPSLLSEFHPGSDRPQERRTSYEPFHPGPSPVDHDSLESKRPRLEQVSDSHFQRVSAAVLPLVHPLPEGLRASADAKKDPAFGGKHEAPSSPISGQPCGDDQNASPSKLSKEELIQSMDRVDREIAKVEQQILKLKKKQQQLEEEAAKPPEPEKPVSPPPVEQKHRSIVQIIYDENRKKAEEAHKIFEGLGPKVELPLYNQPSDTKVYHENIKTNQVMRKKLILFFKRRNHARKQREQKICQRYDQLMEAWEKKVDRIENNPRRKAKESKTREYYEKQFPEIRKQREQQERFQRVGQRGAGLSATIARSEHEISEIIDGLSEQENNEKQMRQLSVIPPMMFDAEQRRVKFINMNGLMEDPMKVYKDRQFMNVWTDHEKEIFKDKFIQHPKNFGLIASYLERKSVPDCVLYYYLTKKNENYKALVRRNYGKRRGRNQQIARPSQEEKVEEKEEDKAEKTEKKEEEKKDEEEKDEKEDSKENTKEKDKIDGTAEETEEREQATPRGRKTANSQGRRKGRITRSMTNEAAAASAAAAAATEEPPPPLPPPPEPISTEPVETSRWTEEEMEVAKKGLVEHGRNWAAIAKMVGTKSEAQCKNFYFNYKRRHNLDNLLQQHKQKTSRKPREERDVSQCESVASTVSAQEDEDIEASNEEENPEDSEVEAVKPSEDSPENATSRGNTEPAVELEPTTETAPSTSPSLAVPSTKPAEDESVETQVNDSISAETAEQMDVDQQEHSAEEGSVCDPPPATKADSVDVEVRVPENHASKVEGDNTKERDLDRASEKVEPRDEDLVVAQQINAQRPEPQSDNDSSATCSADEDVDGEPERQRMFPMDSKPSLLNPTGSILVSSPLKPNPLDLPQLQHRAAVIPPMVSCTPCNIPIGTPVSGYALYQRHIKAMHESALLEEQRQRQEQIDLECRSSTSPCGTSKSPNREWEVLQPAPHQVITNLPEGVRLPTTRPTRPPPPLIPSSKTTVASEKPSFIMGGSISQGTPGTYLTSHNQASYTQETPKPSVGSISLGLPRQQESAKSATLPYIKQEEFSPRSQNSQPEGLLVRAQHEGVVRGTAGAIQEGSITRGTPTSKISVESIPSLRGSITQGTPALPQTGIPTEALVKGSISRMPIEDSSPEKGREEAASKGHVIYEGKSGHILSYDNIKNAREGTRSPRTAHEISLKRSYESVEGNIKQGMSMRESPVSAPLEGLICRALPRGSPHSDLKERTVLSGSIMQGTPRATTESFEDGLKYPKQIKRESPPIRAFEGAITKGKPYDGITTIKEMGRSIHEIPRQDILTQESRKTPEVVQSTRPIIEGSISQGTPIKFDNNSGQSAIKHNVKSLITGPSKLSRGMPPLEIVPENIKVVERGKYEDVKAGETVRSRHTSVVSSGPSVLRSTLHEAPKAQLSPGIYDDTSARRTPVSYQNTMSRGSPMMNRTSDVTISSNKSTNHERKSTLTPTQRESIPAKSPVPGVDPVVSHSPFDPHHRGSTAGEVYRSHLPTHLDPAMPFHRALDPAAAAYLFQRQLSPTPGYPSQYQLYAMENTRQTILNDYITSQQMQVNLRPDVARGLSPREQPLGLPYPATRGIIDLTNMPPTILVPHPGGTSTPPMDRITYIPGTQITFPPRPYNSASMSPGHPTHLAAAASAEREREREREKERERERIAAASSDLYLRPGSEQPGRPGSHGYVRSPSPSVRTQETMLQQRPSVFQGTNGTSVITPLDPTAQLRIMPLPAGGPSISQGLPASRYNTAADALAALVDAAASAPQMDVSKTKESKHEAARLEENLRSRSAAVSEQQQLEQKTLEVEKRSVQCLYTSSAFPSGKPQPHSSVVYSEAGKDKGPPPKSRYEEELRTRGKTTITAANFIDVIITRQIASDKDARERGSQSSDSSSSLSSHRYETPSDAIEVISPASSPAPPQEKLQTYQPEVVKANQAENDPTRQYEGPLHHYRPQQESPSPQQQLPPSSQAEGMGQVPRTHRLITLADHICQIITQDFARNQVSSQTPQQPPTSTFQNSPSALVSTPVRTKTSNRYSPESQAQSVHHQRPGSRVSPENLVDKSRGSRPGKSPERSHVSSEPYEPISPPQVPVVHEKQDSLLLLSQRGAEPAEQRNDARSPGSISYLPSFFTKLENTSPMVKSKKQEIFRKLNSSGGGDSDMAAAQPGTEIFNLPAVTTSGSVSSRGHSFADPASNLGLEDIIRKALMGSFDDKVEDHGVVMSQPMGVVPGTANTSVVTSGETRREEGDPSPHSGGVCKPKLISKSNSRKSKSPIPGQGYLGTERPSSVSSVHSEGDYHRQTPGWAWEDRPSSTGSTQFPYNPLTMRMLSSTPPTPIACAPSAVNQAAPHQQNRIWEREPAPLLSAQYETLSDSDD
Nicotinamide phosphoribosyltransferase, sequence (P43490 whole entry): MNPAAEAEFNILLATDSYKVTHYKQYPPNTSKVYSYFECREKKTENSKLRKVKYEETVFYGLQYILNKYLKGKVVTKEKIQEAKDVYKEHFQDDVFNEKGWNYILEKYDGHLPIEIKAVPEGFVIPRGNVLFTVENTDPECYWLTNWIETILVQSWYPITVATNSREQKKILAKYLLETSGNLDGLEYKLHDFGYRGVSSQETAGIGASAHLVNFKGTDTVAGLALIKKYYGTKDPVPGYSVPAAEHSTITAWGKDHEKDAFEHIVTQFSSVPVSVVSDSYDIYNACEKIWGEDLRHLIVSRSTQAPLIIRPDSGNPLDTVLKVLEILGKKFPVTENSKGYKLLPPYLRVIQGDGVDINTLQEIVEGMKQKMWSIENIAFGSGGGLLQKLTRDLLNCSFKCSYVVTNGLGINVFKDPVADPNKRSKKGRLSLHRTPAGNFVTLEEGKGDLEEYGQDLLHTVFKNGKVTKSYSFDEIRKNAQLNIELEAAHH

Nc1ccccc1NC(=O)c1ccc(Cn2cc(-c3ccc(C(=O)NCc4cccnc4)cc3)nn2)cc1
IC50 [1]: 31 nM
IC50 (HCT-116 [2]): 2400 nM
IC50 (HepG2): 4500 nM
IC50 [3]: 1870 nM
IC50 (Histone deacetylase 8): > 100000 nM
Activity (HCT-116 [4]): 21.84%
Activity (HCT-116 [5]): 2.43%
Activity (HCT-116 [6]): 15.22%
Activity (HCT-116 [7]): 2.19%
half-life [8]: 1.8 h
Cmax [9]: 745 ng/mL
Vdss (Rattus norvegicus): 6.229 L/kg
CL/F [10]: 103 mL/min/kg
